Measurements as given in ChEMBL document CHEMBL1158007, “Steroidal glycosides from the bulbs of Allium jesdianum” (J Nat Prod, 1999).
Values after ≈ are worked out from the molar mass of the structure shown.

What was measured:
UACC-62 = test: Growth inhibition of human UACC-62 cells after 72 hrs by MTT assay; type: functional; settings: UACC-62, 72 h
UO-31 = test: Growth inhibition of human UO-31 cells after 72 hrs by MTT assay; type: functional; settings: UO-31, 72 h
SW-620 = test: Growth inhibition of human SW620 cells after 72 hrs by MTT assay; type: functional; settings: SW-620, 72 h
HCC 2998 = test: Growth inhibition of human HCC2998 cells after 72 hrs by MTT assay; type: functional; settings: HCC 2998, 72 h
NCI-H226 = test: Growth inhibition of human NCI-H226 cells after 72 hrs by MTT assay; type: functional; settings: NCI-H226, 72 h
MOLT-4 = test: Growth inhibition of human MOLT-4 cells after 72 hrs by MTT assay; type: functional; settings: MOLT-4, 72 h
SF-295 = test: Growth inhibition of human SF-295 cells after 72 hrs by MTT assay; type: functional; settings: SF-295, 72 h
LOX IMVI = test: Growth inhibition of human LOX IMVI cells after 72 hrs by MTT assay; type: functional
HT-29 = test: Growth inhibition of human HT-29 cells after 72 hrs by MTT assay; type: functional; settings: HT-29, 72 h
NCI/ADR-RES = test: Growth inhibition of human NCI/ADR-RES cells after 72 hrs by MTT assay; type: functional
MCF7 = test: Growth inhibition of human MCF7 cells after 72 hrs by MTT assay; type: functional; settings: MCF7, 72 h
IGROV-1 = test: Growth inhibition of human IGROV1 cells after 72 hrs by MTT assay; type: functional; settings: IGROV-1, 72 h
[1] = Growth inhibition of human Hs 578T cells after 72 hrs by MTT assay; type: functional
HL-60 = test: Cytotoxicity against human HL-60 cells after 72 hrs by MTT assay; type: functional, cell-based; settings: HL-60, 72 h
Summary of the method: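 HL-60 cells grown in RPMI 1640 with 10% FBS, L-glutamine, penicillin and streptomycin, seeded at 3 × 10^4 cells/mL, and preincubated 24 h at 37 °C in 5% CO2. Sample in EtOH-H2O (1:1) added to a final 0.01-10 µg/mL, with vehicle-only controls, for 72 h. MTT added for 4 h, then formazan dissolved in DMSO and read at 550 nm. IC50 taken from the dose-response curve.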

CCRF-CEM = test: Growth inhibition of human CCRF-CEM cells after 72 hrs by MTT assay; type: functional
Malme-3M = test: Growth inhibition of human MALME-3M cells after 72 hrs by MTT assay; type: functional
HCT-15 = test: Growth inhibition of human HCT-15 cells after 72 hrs by MTT assay; type: functional; settings: HCT-15, 72 h
PC-3 = test: Growth inhibition of human PC-3 cells after 72 hrs by MTT assay; type: functional; settings: PC-3, 72 h
EKVX = test: Growth inhibition of human EKVX cells after 72 hrs by MTT assay; type: functional
T47D = test: Growth inhibition of human T47D cells after 72 hrs by MTT assay; type: functional
A549 = test: Growth inhibition of human A549 cells after 72 hrs by MTT assay; type: functional; settings: A549, 72 h
COLO 205 = test: Growth inhibition of human COLO205 cells after 72 hrs by MTT assay; type: functional; settings: COLO 205, 72 h
A498 = test: Growth inhibition of human A498 cells after 72 hrs by MTT assay; type: functional; settings: A498, 72 h
SK-MEL-2 = test: Growth inhibition of human SK-MEL-2 cells after 72 hrs by MTT assay; type: functional; settings: SK-MEL-2, 72 h
SR = test: Growth inhibition of human SR cells after 72 hrs by MTT assay; type: functional
OVCAR-4 = test: Growth inhibition of human OVCAR-4 cells after 72 hrs by MTT assay; type: functional; settings: OVCAR-4, 72 h
NCI-H322M = test: Growth inhibition of human NCI-H322M cells after 72 hrs by MTT assay; type: functional
OVCAR-5 = test: Growth inhibition of human OVCAR5 cells after 72 hrs by MTT assay; type: functional; settings: OVCAR-5, 72 h
UACC-257 = test: Growth inhibition of human UACC-257 cells after 72 hrs by MTT assay; type: functional; settings: UACC-257, 72 h
SF-268 = test: Growth inhibition of human SF-268 cells after 72 hrs by MTT assay; type: functional; settings: SF-268, 72 h
ACHN = test: Growth inhibition of human ACHN cells after 72 hrs by MTT assay; type: functional
HOP-62 = test: Growth inhibition of human HOP-62 cells after 72 hrs by MTT assay; type: functional; settings: HOP-62, 72 h
RPMI-8226 = test: Growth inhibition of human RPMI 8226 cells after 72 hrs by MTT assay; type: functional; settings: RPMI-8226, 72 h
[2] = read-out: LC50 (the source's name)

## C[C@@H]1CC[C@@]2(OC1)O[C@H]1C[C@H]3[C@@H]4CC[C@H]5C[C@@H](O[C@@H]6O[C@H](CO)[C@H](O[C@@H]7O[C@H](CO)[C@@H](O)[C@H](O[C@@H]8OC[C@@H](O)[C@H](O)[C@H]8O)[C@H]7O[C@@H]7O[C@H](CO)[C@@H](O)[C@H](O)[C@H]7O)[C@H](O)[C@H]6O)[C@H](O)C[C@]5(C)[C@H]4CC[C@]3(C)[C@H]1[C@@H]2C
UACC-62
  GI50: 17 µM
  TGI: 42 µM
UACC-62; [2]
  CC50: < 100 µM
UO-31
  GI50: 2.4 µM
  TGI: 12 µM
UO-31; [2]
  CC50: 50 µM
SW-620
  GI50: 1.7 µM
  TGI: 19 µM
SW-620; [2]
  CC50: 78 µM
HCC 2998
  GI50: 12 µM
  TGI: 25 µM
HCC 2998; [2]
  CC50: 50 µM
NCI-H226
  GI50: 15 µM
  TGI: 34 µM
NCI-H226; [2]
  CC50: 76 µM
MOLT-4
  GI50: 41 µM
  TGI: 97 µM
MOLT-4; [2]
  CC50: < 100 µM
SF-295
  GI50: 12 µM
  TGI: 49 µM
SF-295; [2]
  CC50: < 100 µM
LOX IMVI
  GI50: 1.4 µM
  TGI: 7.9 µM
HT-29
  GI50: 1.1 µM
  TGI: 3.1 µM
NCI/ADR-RES
  GI50: 2.8 µM
  TGI: 12 µM
NCI/ADR-RES; [2]
  CC50: 46 µM
MCF7
  GI50: 0.3 µM
  TGI: 0.62 µM
MCF7; [2]
  CC50: 1.9 µM
IGROV-1
  GI50: 3.7 µM
  TGI: 17 µM
IGROV-1; [2]
  CC50: 48 µM
[1]
  GI50: 17 µM
  TGI: 32 µM
[1]; [2]
  CC50: 63 µM
HL-60
  IC50: 1.5 µg/mL (≈ 1.43 µM)
CCRF-CEM
  GI50: 0.25 µM
  TGI: 0.55 µM
CCRF-CEM; [2]
  CC50: 2 µM
Malme-3M
  GI50: 19 µM
  TGI: 35 µM
Malme-3M; [2]
  CC50: 69 µM
HCT-15
  GI50: 1.4 µM
  TGI: 11 µM
HCT-15; [2]
  CC50: 46 µM
PC-3
  GI50: 3.1 µM
  TGI: 15 µM
PC-3; [2]
  CC50: 41 µM
EKVX
  GI50: 11 µM
  TGI: 27 µM
EKVX; [2]
  CC50: 63 µM
T47D
  GI50: 5.4 µM
  TGI: 28 µM
T47D; [2]
  CC50: < 100 µM
A549
  GI50: 0.35 µM
A549; [2]
  CC50: < 100 µM
COLO 205
  GI50: 1.4 µM
  TGI: 32 µM
COLO 205; [2]
  CC50: < 100 µM
A498
  GI50: 4.9 µM
  TGI: 35 µM
A498; [2]
  CC50: < 100 µM
SK-MEL-2
  GI50: 5.5 µM
  TGI: 19 µM
SK-MEL-2; [2]
  CC50: 48 µM
SR
  GI50: 63 µM
  TGI: < 100 µM
SR; [2]
  CC50: < 100 µM
OVCAR-4
  GI50: 2 µM
  TGI: 4.6 µM
OVCAR-4; [2]
  CC50: 13 µM
NCI-H322M
  GI50: 12 µM
  TGI: 26 µM
NCI-H322M; [2]
  CC50: 55 µM
OVCAR-5
  GI50: 5 µM
  TGI: 20 µM
OVCAR-5; [2]
  CC50: 59 µM
UACC-257
  GI50: 17 µM
  TGI: 36 µM
UACC-257; [2]
  CC50: 71 µM
SF-268
  GI50: 13 µM
  TGI: 28 µM
SF-268; [2]
  CC50: 59 µM
ACHN
  GI50: 2.8 µM
  TGI: 12 µM
ACHN; [2]
  CC50: 38 µM
HOP-62
  GI50: 1.2 µM
  TGI: 2.8 µM
HOP-62; [2]
  CC50: 6.2 µM
RPMI-8226
  GI50: 0.79 µM
  TGI: 23 µM
RPMI-8226; [2]
  CC50: 81 µM
